Laboratory results published in ChEMBL document CHEMBL1137343, “4-arylazo-3,5-diamino-1H-pyrazole CDK inhibitors: SAR study, crystal structure in complex with CDK2, selectivity, and cellular effects” (J Med Chem, 2006).
pIC50, pKi: −log10 of the molar value. The source made the active and inactive calls. The calls are words filed in the database; no cut-off is given here.

How the values were obtained:
[1] = target: T1, Cyclin-dependent kinase 2/cyclin E (Homo sapiens, UniProt P24941); assay: Inhibition of CDK2/Cyclin E in presence of 15 uM ATP; assay type: protein-complex assay
[2] = target: Tyrosine-protein kinase ABL1 (Homo sapiens) (UniProt P00519); assay: Activity of c-ABL at 10 uM
Tyrosine-protein kinase ABL1 (Homo sapiens), sequence (P00519 whole entry): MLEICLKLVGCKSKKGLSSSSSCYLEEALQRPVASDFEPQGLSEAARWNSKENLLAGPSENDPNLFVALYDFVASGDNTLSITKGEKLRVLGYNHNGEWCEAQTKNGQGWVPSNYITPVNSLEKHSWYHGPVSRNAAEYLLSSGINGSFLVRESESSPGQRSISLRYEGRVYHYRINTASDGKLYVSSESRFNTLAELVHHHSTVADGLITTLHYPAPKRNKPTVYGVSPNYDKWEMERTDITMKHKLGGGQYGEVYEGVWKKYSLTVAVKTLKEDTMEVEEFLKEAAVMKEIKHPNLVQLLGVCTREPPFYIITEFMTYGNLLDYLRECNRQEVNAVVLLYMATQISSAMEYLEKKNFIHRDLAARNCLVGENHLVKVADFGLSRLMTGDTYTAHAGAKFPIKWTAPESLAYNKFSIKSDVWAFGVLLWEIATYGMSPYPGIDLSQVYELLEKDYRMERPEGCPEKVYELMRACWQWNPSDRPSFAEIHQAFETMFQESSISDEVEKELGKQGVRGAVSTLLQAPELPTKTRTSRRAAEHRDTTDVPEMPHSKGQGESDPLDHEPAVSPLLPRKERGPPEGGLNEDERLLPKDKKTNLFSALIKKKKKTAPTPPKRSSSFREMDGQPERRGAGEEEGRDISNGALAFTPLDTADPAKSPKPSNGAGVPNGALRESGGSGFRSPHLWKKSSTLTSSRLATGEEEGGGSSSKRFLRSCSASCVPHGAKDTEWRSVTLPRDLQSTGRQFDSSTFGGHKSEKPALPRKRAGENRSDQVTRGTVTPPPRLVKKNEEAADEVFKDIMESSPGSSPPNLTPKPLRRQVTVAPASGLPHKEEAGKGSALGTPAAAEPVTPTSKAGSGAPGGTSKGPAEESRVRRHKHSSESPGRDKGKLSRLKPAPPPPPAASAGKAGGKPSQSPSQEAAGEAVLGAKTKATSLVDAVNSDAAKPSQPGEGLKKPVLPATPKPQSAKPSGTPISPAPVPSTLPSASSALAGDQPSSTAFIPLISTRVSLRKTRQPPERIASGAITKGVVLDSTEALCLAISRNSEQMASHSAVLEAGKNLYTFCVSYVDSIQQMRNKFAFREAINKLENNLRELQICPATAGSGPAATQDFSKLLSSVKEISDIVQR
Procedure, shortened: (§1)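 Radiometric kinase assay at 10 µM inhibitor, run in duplicate. c-Abl, CHK1, GSK3β, p70S6K, PKA and PKBα were run in 8 mM MOPS pH 7.0 with 0.2 mM EDTA. MAPK1 and SAPK2α were run in 25 mM Tris pH 7.5 with 0.02 mM EGTA. CK2 was run in 20 mM HEPES pH 7.6, 0.15 M NaCl, 0.1 mM EDTA, 2 mM DTT and 0.1% Triton X-100. All had 10 mM Mg-acetate, 10 µM ATP, [γ-33P]ATP and a peptide substrate; 40 min; H3PO4 stop; P30 filter; scintillation counting.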

[3] = target: Serine/threonine-protein kinase Chk1 (Homo sapiens) (UniProt O14757); assay: Activity of CHK1 at 10 uM; procedure, shortened: as §1
Serine/threonine-protein kinase Chk1 (Homo sapiens), sequence (O14757 whole entry): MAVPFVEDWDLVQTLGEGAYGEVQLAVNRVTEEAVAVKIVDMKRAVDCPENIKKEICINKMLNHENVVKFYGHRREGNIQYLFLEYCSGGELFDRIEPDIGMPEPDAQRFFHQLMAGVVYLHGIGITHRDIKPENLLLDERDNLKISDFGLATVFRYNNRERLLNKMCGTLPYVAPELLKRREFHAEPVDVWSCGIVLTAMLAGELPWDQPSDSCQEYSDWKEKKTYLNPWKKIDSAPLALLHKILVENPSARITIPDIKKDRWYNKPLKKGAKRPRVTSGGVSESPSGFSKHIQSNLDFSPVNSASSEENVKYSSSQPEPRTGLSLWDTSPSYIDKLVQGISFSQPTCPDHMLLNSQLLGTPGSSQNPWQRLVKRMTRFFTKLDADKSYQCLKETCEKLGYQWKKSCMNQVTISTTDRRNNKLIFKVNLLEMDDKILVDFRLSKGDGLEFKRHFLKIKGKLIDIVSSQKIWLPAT

[4] = target: Casein kinase II (Homo sapiens) (UniProt P67870+P68400+P19784); assay: Activity of CK2 at 10 uM; assay type: protein-complex assay; procedure, shortened: as §1
[5] = target: Glycogen synthase kinase-3 beta (Homo sapiens) (UniProt P49841); assay: Activity of GSK3-beta at 10 uM; procedure, shortened: as §1
Glycogen synthase kinase-3 beta (Homo sapiens), sequence (P49841 whole entry, looked up): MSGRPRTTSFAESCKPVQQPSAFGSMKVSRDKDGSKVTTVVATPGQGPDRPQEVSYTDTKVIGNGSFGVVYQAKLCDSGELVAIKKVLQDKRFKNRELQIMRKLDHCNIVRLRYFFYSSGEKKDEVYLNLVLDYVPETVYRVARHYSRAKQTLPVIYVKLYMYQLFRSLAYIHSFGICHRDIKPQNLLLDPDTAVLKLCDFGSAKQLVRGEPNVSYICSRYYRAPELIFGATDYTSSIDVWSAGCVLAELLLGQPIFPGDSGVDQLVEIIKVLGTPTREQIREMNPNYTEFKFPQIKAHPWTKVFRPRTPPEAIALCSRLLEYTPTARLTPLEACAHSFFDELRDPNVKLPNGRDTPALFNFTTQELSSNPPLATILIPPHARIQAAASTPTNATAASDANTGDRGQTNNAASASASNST

[6] = target: Mitogen-activated protein kinase 1 (Homo sapiens) (UniProt P28482); assay: Activity of MAPK1 at 10 uM; procedure, shortened: as §1
Mitogen-activated protein kinase 1 (Homo sapiens), sequence (P28482 whole entry): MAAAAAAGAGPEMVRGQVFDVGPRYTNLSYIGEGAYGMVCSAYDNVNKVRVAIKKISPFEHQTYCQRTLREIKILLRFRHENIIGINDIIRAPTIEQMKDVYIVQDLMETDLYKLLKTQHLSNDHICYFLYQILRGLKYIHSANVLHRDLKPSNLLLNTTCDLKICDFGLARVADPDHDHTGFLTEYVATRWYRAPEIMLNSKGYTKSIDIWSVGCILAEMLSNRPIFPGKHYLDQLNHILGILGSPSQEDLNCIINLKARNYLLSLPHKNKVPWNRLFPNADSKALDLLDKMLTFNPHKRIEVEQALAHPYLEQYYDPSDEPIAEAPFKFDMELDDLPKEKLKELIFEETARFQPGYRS

[7] = target: Ribosomal protein S6 kinase (P70S6K) (Homo sapiens) (UniProt Q9UBS0+P23443); assay: Activity of P70S6K at 10 uM; assay type: protein-complex assay; procedure, shortened: as §1
[8] = target: cAMP-dependent protein kinase (PKA) (Homo sapiens) (UniProt P22694+P17612+P22612); assay: Activity of PKA at 10 uM; assay type: protein assay; procedure, shortened: as §1
[9] = target: RAC-alpha serine/threonine-protein kinase (Homo sapiens) (UniProt P31749); assay: Activity of PKBalpha at 10 uM; procedure, shortened: as §1
RAC-alpha serine/threonine-protein kinase (Homo sapiens), sequence (P31749 whole entry): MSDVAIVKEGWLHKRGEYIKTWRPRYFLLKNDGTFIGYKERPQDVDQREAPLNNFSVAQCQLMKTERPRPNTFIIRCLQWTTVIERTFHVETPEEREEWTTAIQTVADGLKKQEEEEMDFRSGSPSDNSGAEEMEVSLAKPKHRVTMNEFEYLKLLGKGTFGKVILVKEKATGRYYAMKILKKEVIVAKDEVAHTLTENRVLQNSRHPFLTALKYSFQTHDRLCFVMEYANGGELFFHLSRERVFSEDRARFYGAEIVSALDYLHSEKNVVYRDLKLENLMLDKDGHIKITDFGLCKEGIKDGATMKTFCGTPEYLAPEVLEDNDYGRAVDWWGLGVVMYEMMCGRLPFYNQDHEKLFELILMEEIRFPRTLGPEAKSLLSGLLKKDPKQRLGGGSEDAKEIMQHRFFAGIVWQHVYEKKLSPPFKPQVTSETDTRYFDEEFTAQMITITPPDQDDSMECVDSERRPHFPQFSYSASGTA

[10] = target: Mitogen-activated protein kinase 14 (Homo sapiens) (UniProt Q16539); assay: Activity of SAPK2-alpha at 10 uM; procedure, shortened: as §1
Mitogen-activated protein kinase 14 (Homo sapiens), sequence (Q16539 whole entry): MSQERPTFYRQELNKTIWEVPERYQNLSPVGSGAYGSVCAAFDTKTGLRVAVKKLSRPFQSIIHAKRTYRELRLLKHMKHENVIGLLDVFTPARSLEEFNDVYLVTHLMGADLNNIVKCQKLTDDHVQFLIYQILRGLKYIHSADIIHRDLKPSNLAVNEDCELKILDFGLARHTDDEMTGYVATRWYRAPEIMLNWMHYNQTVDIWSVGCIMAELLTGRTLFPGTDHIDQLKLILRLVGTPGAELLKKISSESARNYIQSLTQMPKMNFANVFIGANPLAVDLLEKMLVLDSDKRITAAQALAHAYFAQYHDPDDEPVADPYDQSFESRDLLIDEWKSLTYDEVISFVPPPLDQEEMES

HT-29 [11] = assay: Cell cycle arrest in HT29 cells by accumulation at S phase at 50 uM after 3 hrs; assay type: functional, Homo sapiens
Procedure, shortened: (§2)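 Subconfluent, asynchronous HT-29 cells were treated 3, 6 or 12 h, then pulsed with 10 µM BrdU for 30 min at 37 °C. Cells were fixed in ice-cold 70% ethanol, DNA denatured in 2 M HCl and neutralised with borate. Staining used FITC anti-BrdU, then propidium iodide (0.1 mg/mL) with RNase A. Analysis by flow cytometry with 488 nm laser.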

HT-29 [12] = assay: Cell cycle arrest in HT29 cells by accumulation at G2/M phase at 50 uM after 3 hrs; assay type: functional, Homo sapiens; procedure, shortened: as §2
HT-29 [13] = assay: Cell cycle arrest in HT29 cells by accumulation at G0/G1 phase at 50 uM after 6 hrs; assay type: functional, Homo sapiens; procedure, shortened: as §2
HT-29 [14] = assay: Cell cycle arrest in HT29 cells by accumulation at G2/M phase at 50 uM after 6 hrs; assay type: functional, Homo sapiens; procedure, shortened: as §2
MCF7 [15] = assay: Viability of MCF7 cells at 100 uM; assay type: functional, Homo sapiens
Procedure, shortened: (§3)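 Cells grown in DMEM with 10% FCS and 4 mM glutamine at 37 °C, plated in 96-well format, preincubated 12 h, then exposed 72 h. Live cells measured by Calcein AM (1 h) fluorescence at 485/538 nm; % viable cells given at 100 µM compound.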

K562 = assay: Viability of K562 cells at 100 uM; assay type: functional, Homo sapiens; procedure, shortened: as §3
[16] = target: T1, Cyclin-dependent kinase 2/cyclin E; assay: Inhibition of CDK2/Cyclin E; assay type: protein-complex assay; settings: read-out: Ki app
Procedure, shortened: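 CDK2-cyclin E made in Sf9 insect cells co-infected with baculoviral constructs, purified on NiNTA. Assayed with 1 mg/mL histone H1, 15 µM ATP plus 0.05 µCi [γ-33P]ATP, in 50 mM HEPES, 10 mM MgCl2, 5 mM EGTA, 10 mM 2-glycerolphosphate, 1 mM NaF, 1 mM DTT, pH 7.4. Activity expressed as percentage of maximum; IC50 taken from dose-response curves.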

[17] = target: T1, Cyclin-dependent kinase 2/cyclin E; assay: Inhibition of CDK2/Cyclin E in presence of 100 uM ATP; assay type: protein-complex assay
[18] = target: Cyclin-dependent kinase 1/cyclin B (Homo sapiens, UniProt P06493); assay: Inhibition of CDK1/Cyclin B in presence of 100 uM ATP; assay type: protein-complex assay
[19] = target: Cyclin-dependent kinase 4/cyclin D1 (Homo sapiens, UniProt P11802); assay: Inhibition of CDK4/Cyclin D1 in presence of 100 uM ATP; assay type: protein-complex assay
Cyclin-dependent kinase 4/cyclin D1, sequence (P11802 whole entry): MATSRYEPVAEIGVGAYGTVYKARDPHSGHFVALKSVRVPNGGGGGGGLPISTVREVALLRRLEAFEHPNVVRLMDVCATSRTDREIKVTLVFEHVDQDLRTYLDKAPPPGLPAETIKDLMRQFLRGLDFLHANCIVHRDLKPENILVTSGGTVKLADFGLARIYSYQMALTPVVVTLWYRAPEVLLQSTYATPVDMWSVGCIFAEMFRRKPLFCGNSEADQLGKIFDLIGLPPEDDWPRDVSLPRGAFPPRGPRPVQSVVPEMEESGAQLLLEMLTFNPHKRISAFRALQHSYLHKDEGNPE
Cyclin-dependent kinase 4/cyclin D1, sequence (P24385 whole entry, further chain): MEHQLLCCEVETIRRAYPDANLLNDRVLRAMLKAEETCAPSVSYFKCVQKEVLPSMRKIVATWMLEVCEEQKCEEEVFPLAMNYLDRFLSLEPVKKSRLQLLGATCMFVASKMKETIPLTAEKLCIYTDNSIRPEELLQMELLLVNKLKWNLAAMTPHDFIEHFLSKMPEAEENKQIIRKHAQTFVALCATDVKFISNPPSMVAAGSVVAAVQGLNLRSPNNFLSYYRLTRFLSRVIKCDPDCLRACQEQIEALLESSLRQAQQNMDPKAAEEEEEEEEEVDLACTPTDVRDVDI

[20] = target: Cyclin-dependent kinase 7/ cyclin H (Homo sapiens, UniProt P50613); assay: Inhibition of CDK7/Cyclin H in presence of 100 uM ATP; assay type: protein-complex assay
Cyclin-dependent kinase 7/ cyclin H, sequence (P51946 whole entry): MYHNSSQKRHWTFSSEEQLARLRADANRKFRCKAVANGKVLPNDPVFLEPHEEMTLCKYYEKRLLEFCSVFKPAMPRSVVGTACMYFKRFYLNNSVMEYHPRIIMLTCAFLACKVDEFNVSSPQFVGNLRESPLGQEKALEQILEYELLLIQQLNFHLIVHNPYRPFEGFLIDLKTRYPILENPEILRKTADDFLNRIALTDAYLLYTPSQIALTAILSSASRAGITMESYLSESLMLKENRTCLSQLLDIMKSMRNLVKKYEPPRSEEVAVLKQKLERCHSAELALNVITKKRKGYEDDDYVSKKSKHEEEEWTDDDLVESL
Cyclin-dependent kinase 7/ cyclin H, sequence (P50613 whole entry): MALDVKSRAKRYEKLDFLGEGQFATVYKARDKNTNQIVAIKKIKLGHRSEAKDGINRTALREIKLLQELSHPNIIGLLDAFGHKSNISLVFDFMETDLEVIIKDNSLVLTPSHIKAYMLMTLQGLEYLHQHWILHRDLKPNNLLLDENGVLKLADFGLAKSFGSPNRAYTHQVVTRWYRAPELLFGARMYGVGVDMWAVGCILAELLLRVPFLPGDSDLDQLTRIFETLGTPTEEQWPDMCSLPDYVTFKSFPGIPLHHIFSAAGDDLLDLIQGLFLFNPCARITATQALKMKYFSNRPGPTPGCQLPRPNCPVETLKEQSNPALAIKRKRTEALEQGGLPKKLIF

[21] = target: CDK9/cyclin T1 (Homo sapiens) (UniProt O60563+P50750); assay: Activity of CDK9/Cyclin T1 at 10 uM; assay type: protein-complex assay
HT-29 [22] = assay: Inhibition of GAPDH mRNA synthesis in HT29 cells measured as number of copies per 10^6 cells by RT PCR at 50 uM after 3 hrs; assay type: functional, Homo sapiens
Procedure, shortened: (§4)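 HT-29 cells (5 × 10⁶) treated for 3, 6 or 12 h; total RNA extracted with TRI reagent, 3 µg reverse transcribed with random primers and M-MLV RT (42 °C, 60 min). Absolute transcript copies quantified by TaqMan real-time PCR, 50 cycles, against diluted gene-specific amplicon standards (30–1 000 000 copies); duplicate PCR per sample; values are means of four determinations ± SD.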

HT-29 [23] = assay: Inhibition of GAPDH mRNA synthesis in HT29 cells measured as number of copies per 10^6 cells by RT PCR at 50 uM after 6 hrs; assay type: functional, Homo sapiens; procedure, shortened: as §4
HT-29 [24] = assay: Inhibition of GAPDH mRNA synthesis in HT29 cells measured as number of copies per 10^6 cells by RT PCR at 50 uM after 12 hrs; assay type: functional, Homo sapiens; procedure, shortened: as §4
HT-29 [25] = assay: Inhibition of EpCAM mRNA synthesis in HT29 cells measured as number of copies per 10^6 cells by RT PCR at 50 uM after 3 hrs; assay type: functional, Homo sapiens; procedure, shortened: as §4
HT-29 [26] = assay: Inhibition of EpCAM mRNA synthesis in HT29 cells measured as number of copies per 10^6 cells by RT PCR at 50 uM after 6 hrs; assay type: functional, Homo sapiens; procedure, shortened: as §4
MCF7 [27] = assay: Decrease in pRb phosphorylation in MCF7 cells after 24 hrs at 25 uM; assay type: functional, cell-based; settings: Homo sapiens
Procedure, shortened: (§5)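 MCF7 cells were treated 24 h, lysed in Laemmli buffer and run on 10% SDS-PAGE. Proteins were blotted to nitrocellulose; loading checked with Ponceau-S; blocked with 5% milk in PBS-Tween. Specific antibodies applied overnight (pRb phosphosites Ser780, Ser807, Thr821; p53; p21WAF1), then peroxidase secondary at 1:2000 with ECL detection.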

MCF7 [28] = assay: Decrease in pRb phosphorylation in MCF7 cells after 24 hrs at 50 uM; assay type: functional, cell-based; settings: Homo sapiens; procedure, shortened: as §5
MCF7 [29] = assay: Increase in p53 expression level in MCF7 cells at 50 uM after 24 hrs; assay type: functional, cell-based; settings: Homo sapiens; procedure, shortened: as §5
MCF7 (Homo sapiens) = assay: Reduction of RNA polymerase 2 CTD phosphorylation in MCF7 cells after 24 hrs

pIC50 [1]: 5.46
residual activity [2]: 84%
residual activity [3]: 89%
residual activity [4]: 65%
residual activity [5]: 81%
residual activity [6]: 99%
residual activity [7]: 51%
residual activity [8]: 67%
residual activity [9]: 100%
residual activity [10]: 82%
pKi [16]: 4.88
pIC50 [17]: 4.70
pIC50 [18]: 4.36
pIC50 [19]: 4.87
pIC50 [20]: 4.59
residual activity [21]: 6.9%
SMILES: Nc1n[nH]c(N)c1/N=N/c1ccc(O)cc1
Activity (HT-29 [11]): 55.7%
Activity (HT-29 [12]): 11.4%
Activity (HT-29 [13]): 35.9%
Activity (HT-29 [14]): 9.9%
Activity (MCF7 [15]): 20%
Activity (K562): 23%
Activity (HT-29 [22]): 3342533
Activity (HT-29 [23]): 3785908
Activity (HT-29 [24]): 1811960
Activity (HT-29 [25]): 6047138
Activity (HT-29 [26]): 5069600
Activity (MCF7 [27]): Active
Activity (MCF7 [28]): Active
Activity (MCF7 [29]): Active
Activity (MCF7 (Homo sapiens)): Active
